Results on eleven molecules are retold here after ChEMBL document CHEMBL3243979, “Syntheses of N-substituted 2(3,4)-pyridylcarboxylic acid hydrazides with analgesic and antiinflammatory activity” (1979).

Type in all cases: functional
The test system of assay [1] is Rattus norvegicus. Kind of assay: Antiinflammatory activity in Sprague-Dawley rat assessed as inhibition of carrageenan-induced paw edema at 128 mg/kg, sc administered post-challenge measured at 3 hrs post compound treatment relative to vehicle-treated control. The note with it: route subcutaneous. On the technique in general: The carrageenan paw model is a standard test of acute inflammation.

Assay [2] has as its system Mus musculus. Kind of assay: Analgesic activity in Swiss albino mouse assessed as inhibition of phenyl-p-benzoquinone-induced writhing at 128 mg/kg, sc administered 30 mins prior challenge relative to vehicle-treated control. The settings on record: route subcutaneous. The procedure, abridged:
(§1)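 Male Swiss albino mice, 18–22 g, five per group. Compound suspended in physiological saline with Tween 80 and given sc. At 30 min, 0.03% phenyl-p-benzoquinone given ip at 0.1 mL/10 g body weight. Total writhes per animal counted against a vehicle-treated control group. % change = (treated writhes/control writhes) × 100 − 100.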
On the technique in general: In writhing tests, fewer writhes than in controls are read as antinociception.

The subject of assay [3] is Rattus norvegicus. Kind of assay: Antiinflammatory activity in Sprague-Dawley rat assessed as inhibition of carrageenan-induced paw edema at 128 mg/kg, sc administered post-challenge measured at 5 hrs post compound treatment relative to vehicle-treated control. The settings on record: route subcutaneous.
For assay [4], the system named is Rattus norvegicus. The experiment in a line: Antiinflammatory activity in Sprague-Dawley rat assessed as inhibition of carrageenan-induced paw edema at 12 mg/kg, sc administered post-challenge measured at 5 hrs post compound treatment relative to vehicle-treated control. The note with it: route subcutaneous.
Assay [5] concerns Rattus norvegicus. Kind of assay: Antiinflammatory activity in Sprague-Dawley rat assessed as inhibition of carrageenan-induced paw edema at 12 mg/kg, sc administered post-challenge measured at 3 hrs post compound treatment relative to vehicle-treated control. The note with it: route subcutaneous.
Assay [6] has as its system Rattus norvegicus. Kind of assay: Antiinflammatory activity in Sprague-Dawley rat assessed as inhibition of carrageenan-induced paw edema at 100 mg/kg, […] measured at 3 hrs post compound treatment relative to vehicle-treated control. The note with it: sc, route subcutaneous.
Assay [7] relates to Mus musculus. Kind of assay: Analgesic activity in Swiss albino mouse assessed as inhibition of phenyl-p-benzoquinone-induced writhing at 120 mg/kg, sc administered 30 mins prior challenge relative to vehicle-treated control. The settings on record: route subcutaneous. The procedure, abridged: as §1
Assay [8] has as its system Rattus norvegicus. The experiment in a line: Antiinflammatory activity in Sprague-Dawley rat assessed as inhibition of carrageenan-induced paw edema at 100 mg/kg, sc administered post-challenge measured at 5 hrs post compound treatment relative to vehicle-treated control. The settings on record: route subcutaneous.
Assay [9] deals with Mus musculus. The experiment in a line: Analgesic activity in Swiss albino mouse assessed as inhibition of phenyl-p-benzoquinone-induced writhing at 56 mg/kg, sc administered 30 mins prior challenge relative to vehicle-treated control. The settings on record: route subcutaneous. The method in brief:
as §1

In assay [10] the test system is Rattus norvegicus. The experiment in a line: Antiinflammatory activity in Sprague-Dawley rat assessed as inhibition of carrageenan-induced paw edema at 120 mg/kg, […] measured at 3 hrs post compound treatment relative to vehicle-treated control. The note with it: sc, route subcutaneous.
For assay [11], the system named is Rattus norvegicus. Kind of assay: Antiinflammatory activity in Sprague-Dawley rat assessed as inhibition of carrageenan-induced paw edema at 120 mg/kg, sc administered post-challenge measured at 5 hrs post compound treatment relative to vehicle-treated control. The note with it: route subcutaneous.
The subject of assay [12] is Mus musculus. The experiment in a line: Analgesic activity in Swiss albino mouse assessed as inhibition of phenyl-p-benzoquinone-induced writhing at 11.8 mg/kg, sc administered 30 mins prior challenge relative to vehicle-treated control. The note with it: route subcutaneous. The method in brief: as §1
Assay [13] relates to Rattus norvegicus. Kind of assay: Antiinflammatory activity in Sprague-Dawley rat assessed as inhibition of carrageenan-induced paw edema at 64 mg/kg, […] measured at 3 hrs post compound treatment relative to vehicle-treated control. The settings on record: sc, route subcutaneous.
Assay [14] concerns Rattus norvegicus. The experiment in a line: Antiinflammatory activity in Sprague-Dawley rat assessed as inhibition of carrageenan-induced paw edema at 64 mg/kg, sc administered post-challenge measured at 5 hrs post compound treatment relative to vehicle-treated control. The note with it: route subcutaneous.
Assay [15] relates to Mus musculus. Kind of assay: Analgesic activity in Swiss albino mouse assessed as inhibition of phenyl-p-benzoquinone-induced writhing at 50 mg/kg, sc administered 30 mins prior challenge relative to vehicle-treated control. The note with it: route subcutaneous. The procedure, abridged:
as §1

One may read the inhibition in vivo as the percentage by which the read-out fell short of the control.

For the molecule `O=C(NNC(=O)c1ccncc1)c1ccccc1`, the results for the inhibition in vivo at 128 mg/kg in the assay on Rattus norvegicus [1], with Mus musculus [2] and in the assay with Rattus norvegicus [3] were 17%, 38.3% and 0%, respectively.

With `CC(=O)N(NC(=O)c1ccncc1)C(C)=O`, the inhibition in vivo at 128 mg/kg in the assay on Rattus norvegicus [1] was 50%; in the assay on Mus musculus [2] it was 32%; in the assay with Rattus norvegicus [3] it was 17%.

Regarding `COc1ccc2c(c1)c(CC(=O)O)c(C)n2C(=O)c1ccc(Cl)cc1` [INDOMETHACIN], the inhibition in vivo at 12 mg/kg in the assay with Rattus norvegicus [4] is 83%; with Rattus norvegicus [5], 17%.

Consider `O=C(NN(C(=O)c1ccncc1)c1ccccc1)c1ccncc1`, for which the inhibition in vivo at 100 mg/kg in the assay on Rattus norvegicus [6] and in the assay with Rattus norvegicus [8] was 34% each time. Further, in the assay with Mus musculus [7], the inhibition in vivo at 120 mg/kg came out at 84%.

Take `CCC(=O)O[C@](Cc1ccccc1)(c1ccccc1)[C@H](C)CN(C)C` [PROPOXYPHENE]: the inhibition in vivo at 56 mg/kg with Mus musculus [9] came to 50%.

`O=C(NNc1ccccn1)c1ccccn1`: the inhibition in vivo at 120 mg/kg in the assay with Rattus norvegicus [10] and with Rattus norvegicus [11] was 100% each time. For the same molecule, the inhibition in vivo at 11.8 mg/kg in the assay with Mus musculus [12] turned out to be 50%.

With `CN(C)NC(=O)c1cccnc1`, the inhibition in vivo at 64 mg/kg with Rattus norvegicus [13] and in the assay with Rattus norvegicus [14] was 0% throughout. For the same molecule, the inhibition in vivo at 128 mg/kg in the assay with Mus musculus [2] came to 45%.

In the case of `CC(=O)Oc1ccccc1C(=O)O` [ASPIRIN], the inhibition in vivo at 50 mg/kg with Mus musculus [15] was 50%.

For the molecule `O=C(NN1CCc2ccccc2C1)c1ccncc1`, the inhibition in vivo at 128 mg/kg in the assay with Rattus norvegicus [1] turned out to be 17%; in the assay on Mus musculus [2], 79%; in the assay with Rattus norvegicus [3] it was 17%.

Turning to `O=C(NN1CCOCC1)c1cccnc1`, the results for the inhibition in vivo at 128 mg/kg in the assay with Rattus norvegicus [1], in the assay on Mus musculus [2] and in the assay on Rattus norvegicus [3] were 50%, 6.7% and 17%, respectively.

As to `O=C(NNc1ccccn1)c1ccncc1`, the inhibition in vivo at 100 mg/kg in the assay on Rattus norvegicus [6] is 83%; with Rattus norvegicus [8], 100%. For the same molecule, in the assay on Mus musculus [7], the inhibition in vivo at 120 mg/kg was 0%.
